Experimental data reported in ChEMBL document CHEMBL4346665, “Synthesis and evaluation of tetrahydroquinolin-2(1H)-one derivatives as novel anti-pancreatic cancer agents via targeting autophagy” (Eur J Med Chem, 2019).
pIC50: −log10 of the molar value. Activity calls are given as the source filed them. The rule behind the calls is not given here.

Legend:
[1] = system: PANC-1; assay: Antitumor activity against human PANC1 cells xenografted in nude mouse assessed as reduction in tumor size at 30 mg/kg, ip administered every 3 days for 4 weeks post tumor inoculation; type: functional, organism-based
Outline: (§1)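 PANC-1 xenografts in nude mice. Dosing daily at 5, 10 or 20 mg/kg/day for 30 days, or 30 mg/kg every three days for the gemcitabine reference. Tumor volume from diameters and tumor weight at end of study. Body weight monitored, kidney and liver examined. T1-weighted MRI on day 30 with Gd-DTPA contrast via tail vein. Mean ± S.D., n = 5, vs control group.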

[2] = system: PANC-1; assay: Antitumor activity against human PANC1 cells xenografted in nude mouse assessed as reduction in tumor weight at 30 mg/kg, ip administered every 3 days for 4 weeks post tumor inoculation; type: functional, organism-based; outline: as §1
[3] = Toxicity in human PANC1 cells xenografted in nude mouse assessed as change in body weight at 30 mg/kg, ip administered every 3 days for 4 weeks post tumor inoculation; type: organism-based; conditions: in vivo; outline: as §1
[4] = Toxicity in human PANC1 cells xenografted in nude mouse assessed as pathological changes in kidney at 30 mg/kg, ip administered every 3 days for 4 weeks post tumor inoculation by hematoxylin and eosin staining based assay; type: organism-based; conditions: in vivo; outline: as §1
[5] = Toxicity in human PANC1 cells xenografted in nude mouse assessed as pathological changes in liver at 30 mg/kg, ip administered every 3 days for 4 weeks post tumor inoculation by hematoxylin and eosin staining based assay; type: organism-based; conditions: in vivo; outline: as §1
[6] = system: PANC-1; assay: Growth inhibition of human PANC1 cells in nutrient-deprived medium at 10 uM incubated for 24 hrs by MTT assay (reference value: 0.0 +/- 1.9%); type: functional; conditions: PANC-1, 24 h
[7] = system: PANC-1; assay: Growth inhibition of human PANC1 cells in nutrient-rich medium at 10 uM incubated for 24 hrs by MTT assay (reference value: 0.0 +/- 3.8%); type: functional; conditions: PANC-1, 24 h
[8] = system: PANC-1; assay: Growth inhibition of human PANC1 cells in nutrient-deprived medium incubated for 24 hrs by MTT assay; type: functional, cell-based; conditions: PANC-1, 24 h
[9] = system: PANC-1; assay: Induction of apoptosis in human PANC1 cells in nutrient-deprived medium assessed as live cells at 5 uM incubated for 24 hrs by Annexin V-FITC/PI double staining based flow cytometric analysis (reference value: 85.75 to 96.8%); type: functional
Outline: (§2)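 PANC-1 cells under NDC exposed 24 h at 5.0, 10.0 or 20.0 µM. Annexin V-FITC/PI double staining, flow cytometric quantification of live, early apoptotic, late apoptotic and necrotic fractions. Arctigenin as positive control.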

[10] = system: PANC-1; assay: Induction of apoptosis in human PANC1 cells in nutrient-deprived medium assessed as early apoptotic cells at 5 uM incubated for 24 hrs by Annexin V-FITC/PI double staining based flow cytometric analysis (reference value: 0.22 to 14.25%); type: functional; outline: as §2
[11] = system: PANC-1; assay: Induction of apoptosis in human PANC1 cells in nutrient-deprived medium assessed as late apoptotic cells at 5 uM incubated for 24 hrs by Annexin V-FITC/PI double staining based flow cytometric analysis (reference value: 0 to 0.9%); type: functional; outline: as §2
[12] = system: PANC-1; assay: Induction of apoptosis in human PANC1 cells in nutrient-deprived medium assessed as necrotic cells at 5 uM incubated for 24 hrs by Annexin V-FITC/PI double staining based flow cytometric analysis (reference value: 0 to 2.8%); type: functional; outline: as §2
[13] = system: PANC-1; assay: Induction of apoptosis in human PANC1 cells in nutrient-deprived medium assessed as live cells at 10 uM incubated for 24 hrs by Annexin V-FITC/PI double staining based flow cytometric analysis (reference value: 85.75 to 96.8%); type: functional; outline: as §2
[14] = system: PANC-1; assay: Induction of apoptosis in human PANC1 cells in nutrient-deprived medium assessed as early apoptotic cells at 10 uM incubated for 24 hrs by Annexin V-FITC/PI double staining based flow cytometric analysis (reference value: 0.22 to 14.25%); type: functional; outline: as §2
[15] = system: PANC-1; assay: Induction of apoptosis in human PANC1 cells in nutrient-deprived medium assessed as late apoptotic cells at 10 uM incubated for 24 hrs by Annexin V-FITC/PI double staining based flow cytometric analysis (reference value: 0 to 0.9%); type: functional; outline: as §2
[16] = system: PANC-1; assay: Induction of apoptosis in human PANC1 cells in nutrient-deprived medium assessed as necrotic cells at 10 uM incubated for 24 hrs by Annexin V-FITC/PI double staining based flow cytometric analysis (reference value: 0 to 2.8%); type: functional; outline: as §2
[17] = system: PANC-1; assay: Induction of apoptosis in human PANC1 cells in nutrient-deprived medium assessed as live cells at 20 uM incubated for 24 hrs by Annexin V-FITC/PI double staining based flow cytometric analysis (reference value: 85.75 to 96.8%); type: functional; outline: as §2
[18] = system: PANC-1; assay: Induction of apoptosis in human PANC1 cells in nutrient-deprived medium assessed as early apoptotic cells at 20 uM incubated for 24 hrs by Annexin V-FITC/PI double staining based flow cytometric analysis (reference value: 0.22 to 14.25%); type: functional; outline: as §2
[19] = system: PANC-1; assay: Induction of apoptosis in human PANC1 cells in nutrient-deprived medium assessed as late apoptotic cells at 20 uM incubated for 24 hrs by Annexin V-FITC/PI double staining based flow cytometric analysis (reference value: 0 to 0.9%); type: functional; outline: as §2
[20] = system: PANC-1; assay: Induction of apoptosis in human PANC1 cells in nutrient-deprived medium assessed as necrotic cells at 20 uM incubated for 24 hrs by Annexin V-FITC/PI double staining based flow cytometric analysis (reference value: 0 to 2.8%); type: functional; outline: as §2
[21] = Cytotoxicity against mouse NCTC-1469 cells up to 20 uM incubated for 24 hrs by MTT assay; type: cell-based
[22] = system: PANC-1; assay: Inhibition of colony formation in human PANC1 cells in nutrient-deprived medium treated for 24 hrs followed by compound washout and subsequent incubation for 14 days by crystal violet staining based assay; type: functional, cell-based
Outline: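 Clonogenic assay of PANC-1 under NDC across several concentrations. Surviving colonies counted, mean ± S.D., n = 3.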

[23] = system: PANC-1; assay: Induction of apoptosis in human PANC1 cells in nutrient-deprived medium incubated for 24 hrs by Annexin V-FITC/PI double staining based flow cytometric analysis; type: functional, cell-based; outline: as §2
[24] = system: PANC-1; assay: Antitumor activity against human PANC1 cells xenografted in nude mouse assessed as reduction in tumor size at 20 mg/kg, ip administered daily for 4 weeks post tumor inoculation and observed on day 9; type: functional; outline: as §1
[25] = system: PANC-1; assay: Antitumor activity against human PANC1 cells xenografted in ip dosed nude mouse assessed as reduction in tumor size administered daily for 4 weeks post tumor inoculation and observed on day 21 to 30; type: functional, organism-based; outline: as §1
[26] = Toxicity in human PANC1 cells xenografted in nude mouse assessed as mortality at 5 to 20 mg/kg, ip administered daily for 4 weeks post tumor inoculation; type: organism-based; conditions: in vivo, 672 h
Outline: (§3)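 PANC-1 xenografts in nude mice, 5 per group. Daily injections of 5, 10 or 20 mg/kg for 30 days. Gemcitabine reference arm dosed at 30 mg/kg every three days, compared with untreated controls. Body weight tracked through dosing and deaths recorded. Tumour diameters measured over time and tumours weighed at endpoint. Kidneys and liver examined for lesions.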

[27] = Toxicity in human PANC1 cells xenografted in nude mouse assessed as pathological changes in liver at 20 mg/kg, ip administered daily for 4 weeks post tumor inoculation by hematoxylin and eosin staining based assay; type: organism-based; conditions: in vivo, 672 h; outline: as §1
[28] = Toxicity in human PANC1 cells xenografted in nude mouse assessed as pathological changes in kidney at 20 mg/kg, ip administered daily for 4 weeks post tumor inoculation by hematoxylin and eosin staining based assay; type: organism-based; conditions: in vivo, 672 h; outline: as §1
[29] = Toxicity in human PANC1 cells xenografted in nude mouse assessed as change in body weight at 5 to 20 mg/kg, ip administered daily for 4 weeks post tumor inoculation; type: organism-based; conditions: in vivo, 672 h; outline: as §3
[30] = system: PANC-1; assay: Antitumor activity against human PANC1 cells xenografted in nude mouse assessed as reduction in tumor size at 5 to 20 mg/kg, ip administered daily for 4 weeks post tumor inoculation by Gd-DTPA based T1 weighted MRI analysis; type: functional, organism-based; outline: as §1
[31] = system: PANC-1; assay: Induction of autophagy in human PANC1 cells in nutrient-deprived medium assessed as reduction in percentage area of LC3 at 10 uM incubated for 24 hrs by DAPI staining based confocal microscopic analysis; type: functional, cell-based
Outline: (§4)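 LC3-transfected PANC-1 cells under NNC, NDC, or NDC plus 10 µM compound. Cells co-labeled for LC3B and DAPI and imaged by confocal microscopy. LC3 puncta number, percentage area and mean intensity quantified.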

[32] = system: PANC-1; assay: Induction of autophagy in human PANC1 cells in nutrient-deprived medium assessed as reduction in mean intensity of LC3 at 10 uM incubated for 24 hrs by DAPI staining based confocal microscopic analysis; type: functional, cell-based; outline: as §4
[33] = system: PANC-1; assay: Antitumor activity against human PANC1 cells xenografted in nude mouse assessed as reduction in tumor size at 20 mg/kg, ip administered daily for 4 weeks post tumor inoculation and observed on day 6; type: functional, organism-based; outline: as §1
[34] = system: PANC-1; assay: Antitumor activity against human PANC1 cells xenografted in nude mouse assessed as reduction in tumor weight at 20 mg/kg, ip administered daily for 4 weeks post tumor inoculation; type: functional, organism-based; outline: as §1
[35] = system: PANC-1; assay: Inhibition of autophagy in human PANC1 cells in nutrient-deprived medium assessed as accumulation of SQSTM1 protein at 10 uM incubated for 1 to 6 hrs by Western blot analysis
[36] = system: PANC-1; assay: Inhibition of autophagy in human PANC1 cells in nutrient-deprived medium assessed as reduction in LC3-2 expression level at 10 uM incubated for 1 to 6 hrs by Western blot analysis

Row | Structure (SMILES) | inhibition at 10 µM [6] [%] | inhibition at 10 µM [7] [%] | pIC50 [8] | Activity [9] [%] | Activity [10] [%] | Activity [11] [%] | Activity [12] [%] | Activity [13] [%] | Activity [14] [%] | Activity [15] [%] | Activity [16] [%] | Activity [17] [%] | Activity [18] [%] | Activity [19] [%] | Activity [20] [%] | also measured
1 | Nc1ccn([C@@H]2O[C@H](CO)[C@@H](O)C2(F)F)c(=O)n1 [GEMCITABINE] | – | – | – | – | – | – | – | – | – | – | – | – | – | – | – | Activity [1]: Active; Activity [2]: Active; Activity [3]: Non-Toxic; Activity [4]: Non-Toxic; Activity [5]: Non-Toxic
2 | COc1cc(C[C@H]2C(=O)OC[C@@H]2Cc2ccc(OC)c(OC)c2)ccc1O [ARCTIGENIN] | 79.1 | 66.8 | 5.66 | 8.66 | 1.43 | 83.08 | 6.84 | 4.13 | 1.03 | 89.2 | 5.64 | 2.23 | 1.06 | 90.44 | 6.29 | –
3 | CC(C)=CCC/C(C)=C/CC1Cc2c(OCCCNC(=O)c3cccs3)cc(=O)n(CCCO)c2CC1(C)C (stereo unspecified) | 72.8 | 11.5 | 5.31 | 38.56 | 35.35 | 26 | 0.09 | 20.25 | 41.58 | 38.03 | 0.14 | 1.56 | 2.34 | 91.74 | 4.36 | Activity [21]: Non-Toxic; inhibition [22]: Dose-dependent effect; Activity [23]: Dose-dependent effect; Activity [24]: 71.25 mm3; Activity [25]: Dose-dependent effect; Activity [26]: Non-Toxic; Activity [27]: Non-Toxic; Activity [28]: Non-Toxic; Activity [29]: Non-Toxic; Activity [30]: Active; Activity [31]: Active; Activity [32]: Active; Activity [33]: inactive; Activity [34]: Active; Activity [35]: Active; Activity [36]: Active
